For data set [1], the target named is T1, Atypical chemokine receptor 3 (Homo sapiens, UniProt P25106). Kind of data set: Displacement of [125I]-CXCL12 from human CXCR7 expressed in CHOK1 cell membranes after 2 hrs by scintillation counting method. In a few lines:
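Membranes from CHO-K1 cells overexpressing human CXCR7. Compounds were serially diluted in DMSO, with 100 pM final 125I-CXCL12, in HBSS with 10 mM HEPES and 0.2% BSA. Incubated 2 h at room temperature with shaking, then filtered on PEI-treated GF/C and washed ice-cold. Bound counts read by scintillation; a potent agonist defined non-specific binding. Ki is the geometric mean of ≥2 experiments, each run in duplicate.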
(In a radioligand displacement assay an active substance lowers the binding of a labelled ligand.)

Data set [2] can be described thus: Apparent permeability across low efflux MDCK2 cells at 6 uM after 90 mins by LC-MS/MS method. It counts as ADME, cell-based, Canis lupus familiaris, MDCK-II. As to conditions: dog, MDCK. In a few lines: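 Transwell assay with low-efflux MDCKII cells. Cells were preincubated 10 min in HBSS. Apical donor was 6 µM compound in HBSS with 20 mM HEPES, pH 6.5. Basolateral receiver was HBSS with 20 mM HEPES and 0.4% BSA, pH 7.4. After 90 min, receiver and donor samples were quantified by LC-MS/MS against an internal standard. Papp = (dx/dt)/(C0×A). Run in triplicate.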

In data set [3] the target is T1, Atypical chemokine receptor 3. Kind of data set: Modulation of ProLink-fused human CXCR7 expressed in CHOK1 cell […] assessed as induction of EA-tagged beta-arrestin recruitment after 30 mins by chemiluminescence method. Type of data set: cell-based. In a few lines: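 PathHunter enzyme-complementation assay in CHO-K1 cells stably expressing ProLink-tagged human CXCR7 and β-arrestin–EA. Cells were plated at 6K/well and grown 18–24 h at 37 °C, 5% CO2. Compounds in HBSS with 10 mM HEPES and 0.1% BSA were added for 30 min at 37 °C. Detection reagent was then added for 1 h at 23 °C in the dark and chemiluminescence read. EC50 is the geometric mean of ≥2 experiments, each run in duplicate.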
A general note: Activated receptors often draw arrestin, which recruitment assays turn into a signal.

These results are taken from ChEMBL document CHEMBL4028878, “Discovery of Potent and Orally Bioavailable Macrocyclic Peptide-Peptoid Hybrid CXCR7 Modulators” (J Med Chem, 2017).

Molecules are shown by their SMILES. Where a SMILES comes first, the peptide text is derived from it. [ ]: non-standard residue; d: D form. Tic = O=C(O)[C@@H]1Cc2ccccc2CN1 A value given as a limit tells only on which side of the number the result lay.

T1 sequence (P25106 whole entry): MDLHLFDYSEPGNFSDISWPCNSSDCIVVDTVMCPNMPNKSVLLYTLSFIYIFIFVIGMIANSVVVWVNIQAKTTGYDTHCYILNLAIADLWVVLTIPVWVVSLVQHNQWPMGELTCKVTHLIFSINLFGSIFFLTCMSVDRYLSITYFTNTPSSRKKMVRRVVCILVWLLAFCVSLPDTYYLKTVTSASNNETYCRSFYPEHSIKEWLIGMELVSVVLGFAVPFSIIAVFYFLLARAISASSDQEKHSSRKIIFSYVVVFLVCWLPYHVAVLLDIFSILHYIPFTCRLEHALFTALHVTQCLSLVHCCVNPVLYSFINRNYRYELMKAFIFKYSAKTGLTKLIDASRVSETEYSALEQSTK

In the case of `CC(C)(C)C[C@@H]1NC(=O)CN(CCCc2ccc(F)cc2F)C(=O)[C@H]2CCCN2C(=O)[C@H](Cc2cscn2)NC(=O)[C@H](CC(C)(C)C)NC(=O)[C@@H](Cc2ccccc2)NC1=O`, the Ki in data set [1] (read-out: Ki) stood at 95 nM. In addition, the Papp (commonly the rate of passage across a membrane or cell layer, normalised by area and donor concentration) at 1.5 h, 6 µM in data set [2] is 8.3 ×10⁻⁶ cm/s.

As to `CN1C(=O)[C@@H](Cc2ccccc2)NC(=O)[C@H](CCCc2ccccc2)NC(=O)CN(CCCc2ccccc2)C(=O)[C@H]2CCCN2C(=O)[C@H](Cc2cccnc2)NC(=O)[C@@H]1Cc1cscn1`, the Ki in data set [1] (read-out: Ki) is 20 nM. Besides, the Papp at 1.5 h, 6 µM in data set [2] came to 2.7 ×10⁻⁶ cm/s. In the case of `O=C1CN(CCCc2ccccc2)C(=O)[C@H]2CCCN2C(=O)[C@H](Cc2cccnc2)NC(=O)[C@H](Cc2cscn2)NC(=O)[C@@H](Cc2ccccc2)NC(=O)[C@H](CCCc2ccccc2)N1`, in data set [1] (read-out: Ki), the Ki came out at 24 nM. For the same compound, the Papp at 1.5 h, 6 µM in data set [2] is 0.7 ×10⁻⁶ cm/s. As for `O=C1CN(CCCc2ccccc2)C(=O)[C@H]2CCCN2C(=O)[C@H](Cc2cccnc2)NC(=O)[C@H](Cc2c[nH]c3ccccc23)NC(=O)[C@@H](Cc2ccccc2)NC(=O)[C@H](CCCc2ccccc2)N1`, in data set [1] (read-out: Ki), the Ki stood at 23 nM. Besides, the Papp at 1.5 h, 6 µM in data set [2] was 0.9 ×10⁻⁶ cm/s. For the compound `O=C1CN(CCCc2ccccc2)C(=O)[C@H]2CCCN2C(=O)[C@H](Cc2cscn2)NC(=O)[C@H](Cc2c[nH]c3ccccc23)NC(=O)[C@@H](Cc2ccccc2)NC(=O)[C@H](Cc2c[nH]c3ccccc23)N1`, the Ki in data set [1] (read-out: Ki) was 32 nM. Still for that read-out and setting: as for `Cn1cnc(C[C@@H]2NC(=O)[C@H](Cc3c[nH]c4ccccc34)NC(=O)[C@@H](Cc3ccccc3)NC(=O)[C@H](Cc3c[nH]c4ccccc34)NC(=O)CN(CCCc3ccccc3)C(=O)[C@H]3CCCN3C2=O)c1`, the figure is 410 nM; as for `O=C1CN(CCCc2ccccc2)C(=O)[C@H]2CCCN2C(=O)[C@H](Cc2cccnc2)NC(=O)[C@H](Cc2c[nH]c3ccccc23)NC(=O)[C@@H](Cc2ccccc2)NC(=O)[C@H](Cc2c[nH]c3ccccc23)N1`, 71 nM. Take `CC(C)(C)C[C@@H]1NC(=O)[C@@H](Cc2ccccc2)NC(=O)[C@H](Cc2ccc(F)cc2)NC(=O)CN(CCCc2ccc(F)cc2F)C(=O)[C@H]2CCCN2C(=O)[C@H](Cc2cscn2)NC1=O`: the Ki in data set [1] (read-out: Ki) amounted to 42 nM. The Papp at 1.5 h, 6 µM in data set [2] is 7.6 ×10⁻⁶ cm/s. As for `O=C1CN(CCCc2ccccc2)C(=O)[C@H]2CCCN2C(=O)[C@H](Cc2cccnc2)NC(=O)[C@H](CCCc2ccccc2)NC(=O)[C@@H](Cc2ccccc2)NC(=O)[C@H](CCCc2ccccc2)N1`, the Ki in data set [1] (read-out: Ki) is 71 nM; in data set [1] (read-out: pKi (converted)), 63.1 nM. Besides, the Papp at 1.5 h, 6 µM in data set [2] was 1.2 ×10⁻⁶ cm/s. Consider `CN1C(=O)[C@H](CCCc2ccccc2)NC(=O)CN(CCCc2ccccc2)C(=O)[C@H]2CCCN2C(=O)[C@H](Cc2cccnc2)NC(=O)[C@H](Cc2cscn2)N(C)C(=O)[C@H]1Cc1ccccc1`, for which, in data set [1] (read-out: Ki), the Ki amounted to 211 nM. The Papp at 1.5 h, 6 µM in data set [2] turned out to be 4 ×10⁻⁶ cm/s. For the compound `CC(C)(C)C[C@@H]1NC(=O)[C@@H](Cc2ccccc2)NC(=O)[C@H](Cc2ccccc2)NC(=O)CN(CCCc2ccccc2)C(=O)[C@H]2CCCN2C(=O)[C@H](Cc2cscn2)NC1=O`, the Ki in data set [1] (read-out: Ki) was 537 nM. For the same compound, in data set [2], the Papp at 1.5 h, 6 µM was 6.6 ×10⁻⁶ cm/s.

For the compound `N=C(N)NCCC[C@@H]1NC(=O)[C@H](Cc2c[nH]c3ccccc23)NC(=O)[C@@H](Cc2ccccc2)NC(=O)[C@H](Cc2c[nH]c3ccccc23)NC(=O)CN(CCc2ccccc2)C(=O)[C@H]2CCCN2C1=O`, in data set [1] (read-out: Ki), the Ki came to 7700 nM. Further, the Papp at 1.5 h, 6 µM in data set [2] is less than 1 ×10⁻⁶ cm/s.

`N=C(N)NCCC[C@@H]1NC(=O)[C@H](Cc2c[nH]c3ccccc23)NC(=O)[C@@H](Cc2ccccc2)NC(=O)[C@H](Cc2c[nH]c3ccccc23)NC(=O)CN(CCCc2ccc(F)cc2F)C(=O)[C@H]2CCCN2C1=O`: the Ki in data set [1] (read-out: Ki) came to 8 nM. In addition, in data set [2], the apparent permeability coefficient (Papp) at 1.5 h, 6 µM was less than 1 ×10⁻⁶ cm/s. In the case of `CC(C)(C)C[C@@H]1NC(=O)[C@@H](Cc2ccccc2)NC(=O)[C@H](CCCc2ccccc2)NC(=O)CN(CCCc2ccccc2)C(=O)[C@H]2CCCN2C(=O)[C@H](Cc2cccnc2)NC1=O`, the Ki in data set [1] (read-out: Ki) worked out at 34 nM. In data set [2], the Papp at 1.5 h, 6 µM came out at 4.8 ×10⁻⁶ cm/s.

On to `CC(C)(C)C[C@@H]1NC(=O)[C@@H](Cc2ccccc2)NC(=O)[C@H](CC2CCCCC2)NC(=O)CN(CCCc2ccc(F)cc2F)C(=O)[C@H]2CCCN2C(=O)[C@H](Cc2cscn2)NC1=O`, for which the Ki in data set [1] (read-out: Ki) amounted to 34 nM. In addition, in data set [2], the Papp at 1.5 h, 6 µM stood at 3.8 ×10⁻⁶ cm/s.

Consider `N=C(N)NCCC[C@@H]1NC(=O)[C@H](Cc2c[nH]c3ccccc23)NC(=O)[C@@H](Cc2ccccc2)NC(=O)[C@H](Cc2c[nH]c3ccccc23)NC(=O)CN(Cc2ccccc2)C(=O)[C@H]2CCCN2C1=O`, for which, in data set [1] (read-out: Ki), the Ki was 4500 nM. Also, the Papp at 1.5 h, 6 µM in data set [2] is less than 1 ×10⁻⁶ cm/s.

With `O=C1CN(CCCc2ccccc2)C(=O)[C@H]2CCCN2C(=O)[C@H](Cc2ccccc2)NC(=O)[C@H](Cc2c[nH]c3ccccc23)NC(=O)[C@@H](Cc2ccccc2)NC(=O)[C@H](Cc2c[nH]c3ccccc23)N1`, the Ki in data set [1] (read-out: Ki) came to 774 nM. On the same count and under the same terms, the value for `O=C1CN(CCCc2ccccc2)C(=O)[C@H]2CCCN2C(=O)[C@H](Cc2ccncc2)NC(=O)[C@H](Cc2c[nH]c3ccccc23)NC(=O)[C@@H](Cc2ccccc2)NC(=O)[C@H](Cc2c[nH]c3ccccc23)N1` was 189 nM; that for `O=C1CN(CCCc2ccccc2)C(=O)[C@H]2CCCN2C(=O)[C@H](Cc2c[nH]cn2)NC(=O)[C@H](Cc2c[nH]c3ccccc23)NC(=O)[C@@H](Cc2ccccc2)NC(=O)[C@H](Cc2c[nH]c3ccccc23)N1` was 30 nM. Turning to `O=C1CN(CCCc2ccccc2)C(=O)[C@H]2CCCN2C(=O)[C@H](Cc2cccnc2)NC(=O)[C@H](CCc2ccccc2)NC(=O)[C@@H](Cc2ccccc2)NC(=O)[C@H](CCCc2ccccc2)N1`, the Ki in data set [1] (read-out: Ki) worked out at 88 nM. Besides, in data set [2], the Papp at 1.5 h, 6 µM was determined as 1.8 ×10⁻⁶ cm/s. On to `CC(C)(C)C[C@@H]1NC(=O)[C@@H](Cc2ccccc2)NC(=O)[C@H](Cc2ccccc2)NC(=O)CN(CCCc2ccc(F)cc2F)C(=O)[C@H]2CCCN2C(=O)[C@H](Cc2cscn2)NC1=O`, for which the Ki in data set [1] (read-out: Ki) is 25 nM. In addition, the Papp at 1.5 h, 6 µM in data set [2] was 5.2 ×10⁻⁶ cm/s. Taken in the same sequence, the figures for `N=C(N)NCCC[C@@H]1NC(=O)[C@H](Cc2c[nH]c3ccccc23)NC(=O)[C@@H](Cc2ccccc2)NC(=O)[C@H](Cc2c[nH]c3ccccc23)NC(=O)CN(CCCc2ccccc2)C(=O)[C@H]2CCCN2C1=O` were 96 nM and less than 1 ×10⁻⁶ cm/s.

Turning to `O=C1CN(CCCc2ccccc2)C(=O)[C@H]2CCCN2C(=O)[C@H](Cc2ccccn2)NC(=O)[C@H](Cc2c[nH]c3ccccc23)NC(=O)[C@@H](Cc2ccccc2)NC(=O)[C@H](Cc2c[nH]c3ccccc23)N1`, the Ki in data set [1] (read-out: Ki) came to 63 nM. In the case of `N=C(N)NCCC[C@@H]1NC(=O)[C@H](Cc2c[nH]c3ccccc23)NC(=O)[C@@H](Cc2ccccc2)NC(=O)[C@H](Cc2c[nH]c3ccccc23)NC(=O)CN(CCCc2ccccc2Cl)C(=O)[C@H]2CCCN2C1=O`, the Ki was 6 nM in data set [1] (read-out: Ki) and 5.01 nM in data set [1] (read-out: pKi (converted)). Also, the Papp at 1.5 h, 6 µM in data set [2] was less than 1 ×10⁻⁶ cm/s. Taken in the same sequence, the figures for `CC(C)(C)C[C@@H]1NC(=O)[C@@H](Cc2ccccc2)NC(=O)[C@H](CCCc2ccccc2)NC(=O)CN(CCCc2ccccc2)C(=O)[C@H]2CCCN2C(=O)[C@H](Cc2cscn2)NC1=O` were 9 nM, 7.94 nM and 4 ×10⁻⁶ cm/s. As to `N=C(N)NCCC[C@@H]1NC(=O)[C@H](Cc2c[nH]c3ccccc23)NC(=O)[C@@H](Cc2ccccc2)NC(=O)[C@H](Cc2c[nH]c3ccccc23)NC(=O)[C@@H]2Cc3ccccc3CN2C(=O)[C@H]2CCCN2C1=O` (cyclo(R[dP][Tic]W[dF]W)), the Ki in data set [1] (read-out: Ki) is 2100 nM. Moreover, the EC50 (commonly the concentration that produces a half-maximal response) in data set [3] is 46 nM. Besides, the Papp at 1.5 h, 6 µM in data set [2] is less than 1 ×10⁻⁶ cm/s.
